This note sets out measurements from PubChem BioAssay AID588487 (The Scripps Research Institute Molecular Screening Center, 2011).

Holding throughout (test): PAD isozyme probe labeling blockade – biochemical, fluorescence, gel-based ABPP, HTS hits, orthogonal assay for PAD4 inhibitor project, late-stage follow-up (AID 588487)
Assay [1] deals with Protein-arginine deiminase type-1 (Homo sapiens) (UniProt Q9ULC6). The settings on record: recombinant PAD1-4, gel-based ABPP, RFA probe fluorescence; PAD1; at 10 µM; stronger effect = higher value. An outline of the steps:
(§1)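 Assay system: recombinant PAD1, PAD2, PAD3 or PAD4 / Probe or stimulus: RFA fluorescent probe at 1 µM / Doses: single compound dose of 10 µM, DMSO vehicle / Timing: 15 min compound pre-incubation plus 30 min probe step, 37 °C / Technique: in-gel fluorescence scan of probe-labeled PAD band after SDS-PAGE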

Assay [2] concerns the target Protein-arginine deiminase type-2 (Homo sapiens) (UniProt Q9Y2J8). The conditions noted are these: recombinant PAD1-4, gel-based ABPP, RFA probe fluorescence; PAD2; at 10 µM; stronger effect = higher value. The procedure, abridged:
as §1

Assay [3] has as its target Protein-arginine deiminase type-3 (Homo sapiens) (UniProt Q9ULW8). The conditions noted are these: recombinant PAD1-4, gel-based ABPP, RFA probe fluorescence; PAD3; at 10 µM; stronger effect = higher value. An outline of the steps: as §1
Assay [4] addresses Protein-arginine deiminase type-4 (Homo sapiens) (UniProt Q9UM07). The settings on record: recombinant PAD1-4, gel-based ABPP, RFA probe fluorescence; PAD4; at 10 µM; stronger effect = higher value. An outline of the steps: as §1

Active and inactive are the calls of the source.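 The calls were made as follows: active = inhibition of at least 50% against any of four protein arginine deiminase enzymes; inactive = the rest.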

Protein-arginine deiminase type-1 (Homo sapiens), sequence (Q9ULC6 whole entry, looked up): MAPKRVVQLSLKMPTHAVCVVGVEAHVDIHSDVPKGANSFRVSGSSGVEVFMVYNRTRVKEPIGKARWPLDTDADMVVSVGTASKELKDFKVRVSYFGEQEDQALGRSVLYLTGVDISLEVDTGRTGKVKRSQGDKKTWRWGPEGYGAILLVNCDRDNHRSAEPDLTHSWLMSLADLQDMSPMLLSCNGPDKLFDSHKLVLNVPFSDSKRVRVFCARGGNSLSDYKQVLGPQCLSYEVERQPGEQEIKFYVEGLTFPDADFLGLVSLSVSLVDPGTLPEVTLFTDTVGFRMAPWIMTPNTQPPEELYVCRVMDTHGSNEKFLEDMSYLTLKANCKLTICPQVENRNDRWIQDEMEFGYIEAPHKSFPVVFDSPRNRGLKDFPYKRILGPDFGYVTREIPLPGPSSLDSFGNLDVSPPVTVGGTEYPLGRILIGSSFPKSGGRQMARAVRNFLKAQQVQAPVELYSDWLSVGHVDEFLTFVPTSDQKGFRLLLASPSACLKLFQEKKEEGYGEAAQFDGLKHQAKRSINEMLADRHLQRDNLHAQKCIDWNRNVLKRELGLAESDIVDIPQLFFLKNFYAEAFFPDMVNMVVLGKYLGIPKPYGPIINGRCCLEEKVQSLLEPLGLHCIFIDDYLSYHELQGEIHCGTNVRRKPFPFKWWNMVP
Protein-arginine deiminase type-3 (Homo sapiens), sequence (Q9ULW8 whole entry, looked up): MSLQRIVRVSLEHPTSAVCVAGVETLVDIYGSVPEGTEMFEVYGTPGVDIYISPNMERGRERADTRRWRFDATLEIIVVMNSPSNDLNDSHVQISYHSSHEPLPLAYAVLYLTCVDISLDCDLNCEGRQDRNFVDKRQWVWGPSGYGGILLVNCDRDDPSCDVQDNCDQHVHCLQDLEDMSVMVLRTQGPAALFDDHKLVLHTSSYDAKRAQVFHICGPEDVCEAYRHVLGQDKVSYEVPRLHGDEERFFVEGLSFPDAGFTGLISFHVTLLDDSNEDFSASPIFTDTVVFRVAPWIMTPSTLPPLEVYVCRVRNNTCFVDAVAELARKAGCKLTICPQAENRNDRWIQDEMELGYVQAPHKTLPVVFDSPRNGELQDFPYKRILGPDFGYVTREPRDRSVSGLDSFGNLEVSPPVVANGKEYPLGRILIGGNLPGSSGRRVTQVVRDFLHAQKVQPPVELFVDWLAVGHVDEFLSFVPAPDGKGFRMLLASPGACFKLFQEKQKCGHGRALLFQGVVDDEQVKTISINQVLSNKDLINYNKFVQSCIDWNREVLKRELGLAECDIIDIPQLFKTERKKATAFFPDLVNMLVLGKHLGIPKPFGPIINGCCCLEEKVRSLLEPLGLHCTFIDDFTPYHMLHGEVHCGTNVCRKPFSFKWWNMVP
Protein-arginine deiminase type-4 (Homo sapiens), sequence (Q9UM07 whole entry, looked up): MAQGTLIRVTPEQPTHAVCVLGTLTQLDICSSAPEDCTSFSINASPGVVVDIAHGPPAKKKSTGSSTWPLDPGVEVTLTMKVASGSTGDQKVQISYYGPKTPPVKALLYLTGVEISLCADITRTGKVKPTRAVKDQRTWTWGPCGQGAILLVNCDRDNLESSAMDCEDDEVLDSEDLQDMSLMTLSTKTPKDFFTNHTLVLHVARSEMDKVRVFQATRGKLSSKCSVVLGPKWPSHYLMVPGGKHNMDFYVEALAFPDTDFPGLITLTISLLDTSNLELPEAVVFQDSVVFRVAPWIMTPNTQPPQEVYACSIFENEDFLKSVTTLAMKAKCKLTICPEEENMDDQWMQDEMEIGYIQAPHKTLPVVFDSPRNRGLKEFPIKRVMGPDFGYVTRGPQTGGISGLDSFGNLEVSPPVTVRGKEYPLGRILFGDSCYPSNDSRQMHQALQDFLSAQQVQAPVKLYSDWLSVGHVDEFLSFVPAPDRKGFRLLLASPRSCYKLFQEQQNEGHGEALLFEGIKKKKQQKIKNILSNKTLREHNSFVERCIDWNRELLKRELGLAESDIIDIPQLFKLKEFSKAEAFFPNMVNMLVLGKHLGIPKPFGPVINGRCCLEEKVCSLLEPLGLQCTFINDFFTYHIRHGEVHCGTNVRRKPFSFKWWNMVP
Protein-arginine deiminase type-2 (Homo sapiens), sequence (Q9Y2J8 whole entry, looked up): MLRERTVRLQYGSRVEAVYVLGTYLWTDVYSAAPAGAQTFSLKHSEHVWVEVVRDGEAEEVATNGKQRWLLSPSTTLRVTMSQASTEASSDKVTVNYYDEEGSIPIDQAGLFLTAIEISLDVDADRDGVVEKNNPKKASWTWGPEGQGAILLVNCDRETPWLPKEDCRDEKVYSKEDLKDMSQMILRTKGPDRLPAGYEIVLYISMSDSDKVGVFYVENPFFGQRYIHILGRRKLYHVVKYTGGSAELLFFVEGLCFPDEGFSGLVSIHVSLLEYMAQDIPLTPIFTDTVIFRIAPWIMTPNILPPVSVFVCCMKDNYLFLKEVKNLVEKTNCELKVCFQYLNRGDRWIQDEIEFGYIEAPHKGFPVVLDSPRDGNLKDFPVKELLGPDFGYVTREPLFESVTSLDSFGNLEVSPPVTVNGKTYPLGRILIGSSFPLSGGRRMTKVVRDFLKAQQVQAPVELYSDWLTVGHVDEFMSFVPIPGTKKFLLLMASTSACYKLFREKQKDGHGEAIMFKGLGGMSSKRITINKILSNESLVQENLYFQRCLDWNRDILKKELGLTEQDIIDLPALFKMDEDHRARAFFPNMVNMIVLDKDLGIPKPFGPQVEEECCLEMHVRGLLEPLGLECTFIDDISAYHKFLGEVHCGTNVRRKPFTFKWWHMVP

With `O=c1cc(-c2ccc(F)cc2)[nH][nH]1`, the inhibition is 33% (inactive) in assay [1], 28% (inactive) in assay [2], 1% (inactive) in assay [3] and 37% (inactive) in assay [4].

Take `Cc1nn(-c2cccc(Cl)c2)c2c1C(c1cccnc1)C(C#N)=C(N)O2` (centres undefined): the inhibition in assay [1] is 74%; in assay [2], 28% (inactive); in assay [3], -34% (inactive); in assay [4] it was 53%.

For the compound `CC(=O)C1=C(c2ccccc2)N(C(C)=O)n2c(C)nnc2S1`, the inhibition in assay [1] was 42% (inactive); in assay [2], 25% (inactive); in assay [3], 32% (inactive); in assay [4] it was 9% (inactive).

For the compound `CCN(CC)S(=O)(=O)c1ccc(N=NC2=C(O)CCCC2=O)cc1`, the inhibition in assay [1] was -20% (inactive); in assay [2], 63%; in assay [3], 6% (inactive); in assay [4], 93%.

Turning to `COc1ccc(C2C(C#N)=C(N)N(N(C)C)C3=C2C(=O)CCC3)cc1` (centres undefined), the inhibition was 13% (inactive) in assay [1], 21% (inactive) in assay [2], 49% (inactive) in assay [3] and 55% in assay [4].

Take `CS(=O)(=O)c1ccc(N)c(SSc2cc(S(C)(=O)=O)ccc2N)c1`: the inhibition in assay [1] is 27% (inactive); in assay [2], 14% (inactive); in assay [3], 35% (inactive); in assay [4] it was -7% (inactive).

As to `CN(C)CCCNc1cn[nH]c(=O)c1Cl`, the inhibition in assay [1] is 33% (inactive); in assay [2], 61%; in assay [3] it was -58% (inactive); in assay [4] it was 41% (inactive).

For `COC(=O)c1cc(C)nc(Sc2ccccc2N)n1`, the inhibition in assay [1] was 23% (inactive); in assay [2], 8% (inactive); in assay [3], 60%; in assay [4], -61% (inactive).

Turning to `COc1ccc(-c2cc(=O)n(CCC#N)[nH]2)cc1`, the inhibition in assay [1] was 17% (inactive); in assay [2] it was 17% (inactive); in assay [3], 35% (inactive); in assay [4] it was 32% (inactive).

For the compound `CCN(CC)c1cccc(OC2=NS(=O)(=O)c3ccccc32)c1`, the inhibition in assay [1] is 60%; in assay [2], 50%; in assay [3] it was 32% (inactive); in assay [4], 17% (inactive).

For `COc1cccc(C2=CC(c3ccc(OC)c(OC)c3)NC(=S)N2)c1` (centres undefined), the inhibition in assay [1] is -9% (inactive); in assay [2] it was 14% (inactive); in assay [3], -3% (inactive); in assay [4], -9% (inactive).

In the case of `COc1cccc(NC(=O)CN(C)C(=O)C23CC4CC(CC(Cl)(C4)C2)C3)c1`, the inhibition in assay [1] is 13% (inactive); in assay [2], 17% (inactive); in assay [3], 13% (inactive); in assay [4] it was 60%.

Regarding `CN(C)CCN(Cc1ccccc1)c1ccccn1`, the inhibition in assay [1] was 13% (inactive); in assay [2] it was 46% (inactive); in assay [3], -7% (inactive); in assay [4] it was 65%.

Take `CCOc1c(Br)cc(/C=C2\C(=O)N(CCC#N)N=C2C)cc1OC`: the inhibition was 45% (inactive) in assay [1], 25% (inactive) in assay [2], 15% (inactive) in assay [3] and 52% in assay [4].

Turning to `Cc1cc(C)c(C#N)c(Sc2ccccc2N)n1`, the inhibition is 36% (inactive) in assay [1], 38% (inactive) in assay [2], 5% (inactive) in assay [3] and 6% (inactive) in assay [4].

Turning to `COc1ccc(OC)c(C2C(C#N)=C(N)Oc3c2c(C)nn3-c2ccc(C)cc2)c1` (centres undefined), the inhibition in assay [1] was 22% (inactive); in assay [2], 18% (inactive); in assay [3], -37% (inactive); in assay [4] it was 31% (inactive).

On to `O=C(NCC1CCCO1)c1cc2c([nH]c3ccccc32)c(-c2ccc(F)cc2)n1` (centres undefined), for which the inhibition was 36% (inactive) in assay [1], 13% (inactive) in assay [2], -27% (inactive) in assay [3] and 78% in assay [4].

Regarding `CCC(=O)Oc1ccc(C(=O)Nc2cccc(C(=O)NC(C)(C)C)c2)cc1`, the inhibition was 34% (inactive) in assay [1], 29% (inactive) in assay [2], 40% (inactive) in assay [3] and 4% (inactive) in assay [4].

As for `COc1ccc(CCNC(=O)COC(=O)c2ccc(C)s2)cc1`, the inhibition in assay [1] is -2% (inactive); in assay [2], 40% (inactive); in assay [3], -38% (inactive); in assay [4] it was 72%.

Turning to `O=C(O)c1ccc(S(=O)(=O)c2ccc3c(c2)C(=O)N(c2ccc(O)cc2)C3=O)cc1`, the inhibition in assay [1] was 18% (inactive); in assay [2], 32% (inactive); in assay [3] it was 34% (inactive); in assay [4], -3% (inactive).

Regarding `O=c1cc(-c2ccc(Cl)cc2)[nH][nH]1`, the inhibition in assay [1] is 33% (inactive); in assay [2], 62%; in assay [3], -44% (inactive); in assay [4] it was 41% (inactive).

With `COc1cccc2cc(C(=O)NC3CC(C)(C)NC(C)(C)C3)c(=O)oc12`, the inhibition in assay [1] is 15% (inactive); in assay [2], 7% (inactive); in assay [3], 66%; in assay [4], 31% (inactive).

As to `CC(=O)Nc1c2c3c(cccc3n(C)c1=O)C(=O)c1ccccc1-2`, the inhibition in assay [1] is -5% (inactive); in assay [2], 37% (inactive); in assay [3], 32% (inactive); in assay [4], 28% (inactive).

Take `COc1ccc(C2=CC(c3ccc(OC)c(OC)c3)NC(=S)N2)cc1` (centres undefined): the inhibition in assay [1] is 37% (inactive); in assay [2], -9% (inactive); in assay [3], 36% (inactive); in assay [4], -50% (inactive).

Regarding `Cc1oc2c(C)c(O)ccc2c(=O)c1-c1ccc2ccccc2n1`, the inhibition in assay [1] is -33% (inactive); in assay [2], 50%; in assay [3], 42% (inactive); in assay [4], 1% (inactive).

On to `Cc1c(NC(=O)CSc2nccn2C)c(=O)n(-c2ccccc2)n1C`, for which the inhibition in assay [1] is 46% (inactive); in assay [2], 35% (inactive); in assay [3], -7% (inactive); in assay [4], 66%.

Consider `S=C(NCc1ccco1)Nc1cccc(Cl)c1`, for which the inhibition in assay [1] was 46% (inactive); in assay [2], 25% (inactive); in assay [3] it was 43% (inactive); in assay [4], 1% (inactive).

Regarding `Cc1cc(C)cc(NC(=S)/C(=C(\[O-])c2ccc(Cl)s2)[n+]2cccc(C)c2)c1`, the inhibition in assay [1] was -1% (inactive); in assay [2] it was 50%; in assay [3], 28% (inactive); in assay [4], -8% (inactive).

As to `CCN(CC)S(=O)(=O)c1ccc(C)c(NS(=O)(=O)c2cc(/C=C/C(=O)O)cc(OC)c2OC)c1`, the inhibition in assay [1] was 9% (inactive); in assay [2] it was 40% (inactive); in assay [3], 33% (inactive); in assay [4], 40% (inactive).

`O=C(CN1CCCCCC1)Nc1ccc(Br)cc1Br`: the inhibition in assay [1] was 41% (inactive); in assay [2], -16% (inactive); in assay [3] it was 31% (inactive); in assay [4], -53% (inactive).

Regarding `COc1ccc(-c2cc(=O)[nH][nH]2)cc1`, the inhibition in assay [1] was 58%; in assay [2], 53%; in assay [3] it was 32% (inactive); in assay [4] it was 35% (inactive).

In the case of `CCNC(=S)NNC(=O)c1csc(C)c1`, the inhibition in assay [1] was 2% (inactive); in assay [2], -19% (inactive); in assay [3] it was 14% (inactive); in assay [4], 25% (inactive).

Turning to `Cc1cc(C)c(C)c(S(=O)(=O)N2CCC(C(=O)N3CCCC3)CC2)c1C`, the inhibition in assay [1] was -32% (inactive); in assay [2] it was -43% (inactive); in assay [3] it was 22% (inactive); in assay [4] it was 39% (inactive).

Consider `Cn1c(SCC(=O)Nc2ccc(Br)cn2)nnc1C1CC1`, for which the inhibition is 17% (inactive) in assay [1], 19% (inactive) in assay [2], -19% (inactive) in assay [3] and 15% (inactive) in assay [4].

Regarding `O=[N+]([O-])c1ccc2nc(-c3ccccc3)n(OCc3ccc(Cl)cc3)c2c1`, the inhibition in assay [1] was 3% (inactive); in assay [2] it was 36% (inactive); in assay [3] it was 36% (inactive); in assay [4], -3% (inactive).

On to `COc1ccc(-c2noc3c2-c2nc(-c4ccc(Br)cc4)sc2CC3)cc1`, for which the inhibition is 33% (inactive) in assay [1], 32% (inactive) in assay [2], -23% (inactive) in assay [3] and 47% (inactive) in assay [4].
